{"source": "ChEMBL document CHEMBL3779787", "about": "“Amorfrutin C Induces Apoptosis and Inhibits Proliferation in Colon Cancer Cells through Targeting Mitochondria” (J Nat Prod, 2016)", "key": {"HT-29 [1]": {"test_system": "HT-29", "assay": "Induction of apoptosis in human HT-29 cells at 30 uM after 24 hrs by annexin V-FLUOS/propidium iodide staining-based flow cytometry in presence of cyclosporine A", "format": "functional, cell-based", "how_it_was_run": "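For 24 h, HT-29 cells were exposed to 30 μM compound with or without cyclosporin A (2 μM). Apoptosis and necrosis were scored by annexin V-FLUOS/propidium iodide flow cytometry. Means ± SEM, n = 3.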"}, "HT-29 [2]": {"test_system": "HT-29", "assay": "Downregulation of cyclin D3 expression in human HT-29 cells at 10 uM after 48 hrs by immunoblotting method", "format": "functional, cell-based", "how_it_was_run": "(§1)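 HT-29 exposed to 10 μM for 48 h; whole-cell lysates immunoblotted for the indicated proteins (total and cleaved PARP for the apoptosis line).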"}, "HT-29 [3]": {"test_system": "HT-29", "assay": "Induction of apoptosis in human HT-29 cells assessed as cleaved PARP level at 10 uM after 48 hrs", "format": "functional, cell-based", "how_it_was_run": "as §1"}, "HT-29 [4]": {"test_system": "HT-29", "assay": "Downregulation of CDK6 expression in human HT-29 cells at 10 uM after 48 hrs by immunoblotting method", "format": "functional, cell-based", "how_it_was_run": "as §1"}, "HT-29 [5]": {"test_system": "HT-29", "assay": "Induction of apoptosis in human HT-29 cells at 30 uM after 24 hrs by annexin V-FLUOS/propidium iodide staining-based flow cytometry in presence of N-acetylcysteine", "format": "functional, cell-based", "how_it_was_run": "(§2)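 HT-29 treated 24 h with 30 μM with or without antioxidant (NAC 1 mM, D3T 25 μM). Apoptosis by annexin V/propidium iodide flow cytometry; means ± SEM, n = 3.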"}, "HT-29 [6]": {"test_system": "HT-29", "assay": "Induction of apoptosis in human HT-29 cells assessed as increase in caspase 8 activity at 30 uM after 2 hrs by luminescent assay relative to control", "format": "functional", "how_it_was_run": "(§3)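 HT-29 cells exposed to compound 2 h; effector/initiator caspase enzymatic activity measured by luminescent assays, normalized to control treatment; means ± SEM, n = 4.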"}, "T84": {"test_system": "T84", "assay": "Antiproliferative activity against human T84 cells assessed as cellular DNA content after 96 hrs by CyQUANT NF fluorescence assay relative to control", "format": "functional", "how_it_was_run": "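Cells seeded at 750 (HT-29), 250 (PC-3) or 900 (T84, MCF7) cells/well, treated next day with concentration series for 72 h (HT-29, PC-3) or 96 h (T84, MCF7). Relative cell number from cellular DNA content by fluorescent DNA-binding dye. Variable-slope fit; efficiency = maximal inhibition (100% − Bottom) vs untreated; IC50 relative to the compound's own maximal efficiency.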"}, "HT-29 [7]": {"test_system": "HT-29", "assay": "Induction of apoptosis in human HT-29 cells assessed as increase in cleaved caspase 3 at 30 uM after 6 hrs by DAPI staining-based fluorescence microscopy", "format": "functional, cell-based", "how_it_was_run": "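HT-29 on coverslips treated 30 μM for 6 h, fixed in 4% formaldehyde, permeabilized with 0.3% Triton X-100, blocked in goat serum. Anti-cleaved caspase 3 (1:200) overnight at 4 °C, then Alexa Fluor 488 secondary (1:1000) 1 h. DAPI counterstain; imaged by fluorescence microscopy.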"}, "HT-29 [8]": {"test_system": "HT-29", "assay": "Upregulation of p27/Kip1 expression in human HT-29 cells at 10 uM after 48 hrs by immunoblotting method", "format": "functional, cell-based", "how_it_was_run": "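HT-29 cells exposed 48 h to 10 μM compound. Whole-cell protein lysates probed for cell-cycle modulators by immunoblotting.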"}, "HT-29 [9]": {"test_system": "HT-29", "assay": "Downregulation of CDK2 expression in human HT-29 cells at 10 uM after 48 hrs by immunoblotting method", "format": "functional, cell-based", "how_it_was_run": "as §1"}, "HT-29 [10]": {"test_system": "HT-29", "assay": "Downregulation of CDK4 expression in human HT-29 cells at 10 uM after 48 hrs by immunoblotting method", "format": "functional, cell-based", "how_it_was_run": "as §1"}, "HT-29 [11]": {"test_system": "HT-29", "assay": "Induction of apoptosis in human HT-29 cells assessed as increase in caspase 3/7 activity at 30 uM after 2 hrs by luminescent assay relative to control", "format": "functional", "how_it_was_run": "as §3"}, "HT-29 [12]": {"test_system": "HT-29", "assay": "Antiproliferative activity against human HT-29 cells assessed as cellular DNA content at 20 uM after 48 hrs by CyQUANT NF fluorescence assay in presence of PPAR siRNA", "format": "functional, cell-based", "how_it_was_run": "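HT-29 reverse-transfected with equimolar siRNA pool against PPARα, β/δ, γ (10 nM each) or 30 nM nonspecific siRNA, seeded 850 cells/well. After 48 h, 20 μM compound added for a further 48 h. Relative cell number from DNA content; means ± SD, n = 8.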"}, "[13]": {"biological_target": "T1, Peroxisome proliferator-activated receptor alpha (Homo sapiens, UniProt Q07869)", "T1 sequence (Q07869 whole entry)": "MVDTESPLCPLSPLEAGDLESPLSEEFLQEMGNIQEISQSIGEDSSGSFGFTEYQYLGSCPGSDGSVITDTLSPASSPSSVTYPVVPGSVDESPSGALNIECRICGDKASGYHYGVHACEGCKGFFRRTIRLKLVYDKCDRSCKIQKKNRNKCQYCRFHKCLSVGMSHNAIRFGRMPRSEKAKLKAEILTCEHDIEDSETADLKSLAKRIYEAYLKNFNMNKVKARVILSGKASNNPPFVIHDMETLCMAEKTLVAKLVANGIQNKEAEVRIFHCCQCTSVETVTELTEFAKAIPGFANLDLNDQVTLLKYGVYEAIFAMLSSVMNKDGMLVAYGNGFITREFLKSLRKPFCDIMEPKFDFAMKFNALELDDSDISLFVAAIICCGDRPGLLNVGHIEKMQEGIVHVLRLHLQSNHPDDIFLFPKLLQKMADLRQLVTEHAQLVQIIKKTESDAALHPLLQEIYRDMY", "assay": "Competitive binding affinity to PPARalpha (unknown origin) by TR-FRET assay"}, "HT-29 [14]": {"test_system": "HT-29", "assay": "Induction of apoptosis in human HT-29 cells assessed as opening of mitochondrial permeability transition pore at 30 uM after 30 mins calcein/CoCl2 staining-based fluorescence assay in presence of cyclosporinA", "format": "functional, cell-based", "how_it_was_run": "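Trypsinized HT-29 (10^6 cells/mL) in HBSS/Ca with 10 nM calcein and 400 μM CoCl2. Pretreated 60 min at 37 °C with 2 μM cyclosporin A or vehicle, then test compound for 30 min at 37 °C. Washed; mitochondrial calcein fluorescence by flow cytometry; means ± SEM, n = 6.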"}, "HT-29 [15]": {"test_system": "HT-29", "assay": "Induction of cell cycle arrest in human HT-29 cells assessed as accumulation at G0/G1 phase at 10 uM by flow cytometry (reference value: 66%)", "format": "functional"}, "HT-29 [16]": {"test_system": "HT-29", "assay": "Induction of apoptosis in human HT-29 cells assessed as DNA fragmentation by measuring cytoplasmic BrdU-labeled DNA at 30 uM by ELISA", "format": "functional, cell-based", "how_it_was_run": "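Cytosolic DNA by ELISA after 4 h treatment. BrdU method: cells (13 000/well) prelabelled with 10 μM BrdU for 2 days at 37 °C, unincorporated BrdU removed before treatment. Oligonucleosome method: 20 000 cells/well, 1 day at 37 °C. Cell-free background subtracted, normalized to vehicle; means ± SEM, n = 4.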"}, "HT-29 [17]": {"test_system": "HT-29", "assay": "Induction of apoptosis in human HT-29 cells at 30 uM after 24 hrs by annexin V-FLUOS/propidium iodide staining-based flow cytometry in presence of glutathione", "format": "functional, cell-based", "how_it_was_run": "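HT-29 cells co-incubated 24 h with 30 μM compound and antioxidant: glutathione 2.5 mM, α-tocopherol 50 μM, or ascorbic acid 500 μM. Phosphatidylserine externalization measured by annexin V-FLUOS/propidium iodide staining and flow cytometry. Means ± SEM, n = 3.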"}, "HT-29 [18]": {"test_system": "HT-29", "assay": "Induction of apoptosis in human HT-29 cells at 30 uM after 24 hrs by annexin V-FLUOS/propidium iodide staining-based flow cytometry in presence of 3H-1,2-dithiole-3-thione", "format": "functional, cell-based", "how_it_was_run": "as §2"}}, "note": "Active and inactive are the calls of the source. The rule behind the calls is not given here."}
{"smiles": "COc1c(CC=C(C)C)c(O)c(C(=O)O)c(CCc2ccccc2)c1CC=C(C)C", "values": [{"measurement": "Activity", "setting": "HT-29 [1]", "result": "Active"}, {"measurement": "Activity", "setting": "HT-29 [2]", "result": "Active"}, {"measurement": "Activity", "setting": "HT-29 [3]", "result": "Active"}, {"measurement": "Activity", "setting": "HT-29 [4]", "result": "Active"}, {"measurement": "Activity", "setting": "HT-29 [5]", "result": "Active"}, {"measurement": "fold change (FC)", "setting": "HT-29 [6]", "result": 3}, {"measurement": "Efficacy", "setting": "T84", "result": 99, "unit": "%"}, {"measurement": "Activity", "setting": "HT-29 [7]", "result": "Active"}, {"measurement": "Activity", "setting": "HT-29 [8]", "result": "Active"}, {"measurement": "Activity", "setting": "HT-29 [9]", "result": "Active"}, {"measurement": "Activity", "setting": "HT-29 [10]", "result": "Active"}, {"measurement": "fold change (FC)", "setting": "HT-29 [11]", "result": 2}, {"measurement": "Activity", "setting": "HT-29 [12]", "result": "Active"}, {"measurement": "Ki", "setting": "[13]", "result": 9.1, "unit": "µM"}, {"measurement": "Activity", "setting": "HT-29 [14]", "result": "inactive"}, {"measurement": "Activity", "setting": "HT-29 [15]", "result": 89, "unit": "%"}, {"measurement": "Activity", "setting": "HT-29 [16]", "result": "Active"}, {"measurement": "Activity", "setting": "HT-29 [17]", "result": "Active"}, {"measurement": "Activity", "setting": "HT-29 [18]", "result": "Active"}]}
